Where only a bound is given, the exact number is not on record here.

The text below walks through data of ChEMBL document CHEMBL1148584, “Effect of polyamine homologation on the transport and biological properties of heterocyclic amidines” (J Med Chem, 2006).

Data set [1] relates to L1210. The experiment in a line: Intracellular level of conjugate in L1210 cells in the presence of DFMO at 10 uM. In kind it is functional, cell-based. The note with it: Mus musculus. The essentials: (§1)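 L1210 cells in RPMI 1640/10% FCS with 2 mM aminoguanidine, seeded at 4 × 10⁴ cells/mL. Conjugate, with or without 5 mM DFMO, added at seeding; cells cultured 48 h, washed in cold NaCl, and extracted with 0.2 N HClO₄. Conjugate and free putrescine, spermidine and spermine quantified by ion-pair HPLC (UV 254 nm, fluorescence ex 345/em 455 nm); normalised to protein. Student's t-test, p<0.05.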

For data set [2], the system named is CHO. The experiment in a line: Cellular uptake in CHO cells at 10 uM. In kind it is ADME, cell-based, Cricetulus griseus. As to conditions: chinese hamster. The method in brief: (§2)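 CHO (RPMI 1640, 10% FCS, 2 mM aminoguanidine) and CHO-MG (plus L-proline) cells seeded at 2 × 10⁵ cells/mL. Conjugate added 24 h after seeding and cells harvested 24 h later, then washed in cold 0.14 M NaCl and sonicated in 0.2 N HClO₄. Supernatant analysed by ion-pair reversed-phase HPLC (n-octanesulfonate), expressed as nmol/mg protein; mean ± SD of three determinations.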

The subject of data set [3] is CHO-MG. The experiment in a line: Cellular uptake in CHO-MG cells at 10 uM. In kind it is ADME, cell-based, Cricetulus griseus. The note with it: chinese hamster. The method in brief:
as §2

The test system of data set [4] is CHO-MG. The experiment in a line: Selectivity for uptake in CHO cell line over CHO-MG cell line at 10 uM. The note with it: Cricetulus griseus. In kind it is functional, cell-based. The essentials:
(§3)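 Ratio of intracellular conjugate level in CHO over CHO-MG cells. Both lines were exposed to conjugate 24 h after seeding at 2 × 10⁵ cells/mL, for 24 h with 2 mM aminoguanidine in the medium. Levels were measured by ion-pair HPLC of perchloric extracts and normalised to protein (nmol/mg).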

Data set [5] has as its system L1210. The experiment in a line: Intracellular level of spermine in L1210 cells in the absence of DFMO at 10 uM. In kind it is functional, cell-based. The note with it: Mus musculus. The method in brief:
as §1

Data set [6] deals with L1210. The experiment in a line: Intracellular level of conjugate in L1210 cells in the absence of DFMO at 10 uM. As to conditions: Mus musculus. In kind it is functional, cell-based. The method in brief: as §1
In data set [7] the test system is L1210. The experiment in a line: Intracellular level of spermine in L1210 cells in the presence of DFMO at 10 uM. The note with it: Mus musculus. In kind it is functional, cell-based. The method in brief: as §1
Data set [8] concerns L1210. The experiment in a line: Inhibition of cell growth in L1210 cells in the presence of DFMO. The note with it: Mus musculus. In kind it is functional, cell-based. The essentials: (§4)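 L1210 cells seeded at 5 × 10⁴ cells/mL with conjugate added at seeding; CHO/CHO-MG plated at 2 × 10³ cells/mL with conjugate added after overnight (24 h). 5 mM DFMO added together with conjugate; medium contains 2 mM aminoguanidine. After 48 h, growth read by MTT formazan absorbance at 540 nm. IC50 is 50% growth inhibition; mean of three determinations.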

Data set [9] in a line: Selectivity for uptake in CHO cell line over CHO-MG cell line at 25 uM. In kind it is functional, Cricetulus griseus. The method in brief:
as §3

Data set [10] concerns the target Phosphodiesterase 1 (Bos taurus, UniProt Q01061+P14100). The experiment in a line: Inhibition of bovine calmodulin-activated cAMP dependent phosphodiesterase. In kind it is protein assay. The essentials:
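Crude bovine heart PDE preparation containing calmodulin and Ca²⁺ (0.2 milliunit). Incubated 20 min at 37 °C with 0.1 mM [8-³H]cAMP and graded drug concentrations in 30 mM Tris-HCl, 3 mM MgSO₄, 0.6 mM AMP. Stopped with ZnSO₄; Ba(OH)₂ precipitated AMP with BaSO₄; supernatant radioactivity counted. IC50 is the concentration giving 50% inhibition.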

For data set [11], the system named is CHO. The experiment in a line: Cellular uptake in CHO cells at 25 uM. The note with it: chinese hamster. In kind it is ADME, cell-based, Cricetulus griseus. The essentials:
as §2

In data set [12] the test system is CHO-MG. The experiment in a line: Cellular uptake in CHO-MG cells at 25 uM. In kind it is ADME, cell-based, Cricetulus griseus. As to conditions: chinese hamster. The essentials:
as §2

For data set [13], the system named is L1210. The experiment in a line: Intracellular level of spermidine in L1210 cells in the absence of DFMO at 10 uM. In kind it is functional, cell-based. As to conditions: Mus musculus. The essentials: as §1
The subject of data set [14] is L1210. The experiment in a line: Intracellular level of spermidine in L1210 cells in the presence of DFMO at 10 uM. In kind it is functional, cell-based. As to conditions: Mus musculus. The method in brief:
as §1

Data set [15] relates to CHO. The experiment in a line: Inhibition of cell growth in CHO cells in the presence of DFMO. In kind it is functional, cell-based. The note with it: Cricetulus griseus. The essentials:
as §4

The subject of data set [16] is L1210. The experiment in a line: Intracellular level of putrescine in L1210 cells in the absence of DFMO at 10 uM. In kind it is functional, cell-based. The note with it: Mus musculus. The method in brief:
as §1

Data set [17] deals with L1210. The experiment in a line: Intracellular level of putrescine in L1210 cells in the presence of DFMO at 10 uM. In kind it is functional, cell-based. As to conditions: Mus musculus. The essentials: as §1
Data set [18] deals with CHO-MG. The experiment in a line: Inhibition of cell growth in CHO-MG cells in the presence of DFMO. The note with it: Cricetulus griseus. In kind it is functional, cell-based. The method in brief:
as §4

In data set [19] the test system is CHO. The experiment in a line: Cellular uptake in CHO cells at 50 uM. As to conditions: chinese hamster. In kind it is ADME, cell-based, Cricetulus griseus. The essentials:
as §2

Data set [20] has as its system CHO-MG. The experiment in a line: Cellular uptake in CHO-MG cells at 50 uM. In kind it is ADME, cell-based, Cricetulus griseus. As to conditions: chinese hamster. The method in brief:
as §2

Data set [21] is described as follows: Selectivity for uptake CHO cell line over CHO-MG cell line at 50 uM. In kind it is functional, Cricetulus griseus. The method in brief: as §3
Data set [22] concerns L1210. The experiment in a line: Intracellular level of spermine in L1210 cells in the absence of DFMO at 20 uM. In kind it is functional, cell-based. As to conditions: Mus musculus. The method in brief:
as §1

Data set [23] has as its system L1210. The experiment in a line: Intracellular level of spermine in L1210 cells in the presence of DFMO at 20 uM. As to conditions: Mus musculus. In kind it is functional, cell-based. The essentials:
as §1

Data set [24] concerns L1210. The experiment in a line: Intracellular level of conjugate in L1210 cells in the absence of DFMO at 20 uM. In kind it is functional, cell-based. The note with it: Mus musculus. The method in brief: as §1
Data set [25] relates to L1210. The experiment in a line: Intracellular level of polyamine in L1210 cells in the presence of DFMO at 20 uM. The note with it: Mus musculus. In kind it is functional, cell-based. The essentials: as §1
Data set [26] has as its system L1210. The experiment in a line: Intracellular level of putrescine in L1210 cells in the absence of DFMO at 20 uM. In kind it is functional, cell-based. The note with it: Mus musculus. The method in brief: as §1
The test system of data set [27] is L1210. The experiment in a line: Intracellular level of putrescine in L1210 cells in the presence of DFMO at 20 uM. In kind it is functional, cell-based. As to conditions: Mus musculus. The method in brief:
as §1

Data set [28] concerns L1210. The experiment in a line: Intracellular level of spermidine in L1210 cells in the absence of DFMO at 20 uM. In kind it is functional, cell-based. As to conditions: Mus musculus. The method in brief:
as §1

The test system of data set [29] is L1210. The experiment in a line: Intracellular level of spermidine in L1210 cells in the presence of DFMO at 20 uM. In kind it is functional, cell-based. As to conditions: Mus musculus. The method in brief: as §1

The term IC50 denotes the concentration needed to halve the response being measured. In the case of `NCCCCNCCCNC1=Nc2ccccc2CC1`, the Drug uptake in data set [1] stood at 8.2 nmol/mg; in data set [2], 11 nmol/mg; in data set [3] it was 1.6 nmol/mg; in data set [5] it was 7.1 nmol/mg; in [6], 4.3 nmol/mg; in data set [7], 12.1 nmol/mg. Further, the Drug uptake in data set [11] turned out to be 15.4 nmol/mg; in data set [12] it was 2.2 nmol/mg; in data set [13], 14.5 nmol/mg; in [14], 3.2 nmol/mg. For the same compound, in [4], the Ratio turned out to be 6.9. Further, the IC50 was over 100 µM in data set [8] and over 500 µM in data set [10]. For the same compound, the Selectivity ratio in data set [9] came to 7.

As to `CN(c1ccccc1)C1c2ccccc2N=C(NCCCO)C1(C)C` (centres undefined), the 50% inhibitory concentration (IC50) in data set [10] was over 500 µM.

On to `CNc1ccc(C2c3ccccc3N=C(NCCCNCCCCNCCCN)C2(C)C)cc1` (centres undefined), for which the Drug uptake is 0.74 nmol/mg in data set [1]; 1.1 nmol/mg in [16]; 0.07 nmol/mg in data set [17]; 9.4 nmol/mg in data set [5]; 0.54 nmol/mg in data set [6]; 7.8 nmol/mg in [7]. Further, the Drug uptake in [11] stood at 0.72 nmol/mg; in data set [12], 0.81 nmol/mg; in [13], 17 nmol/mg; in data set [14] it was 0.66 nmol/mg. In addition, the half-maximal inhibitory concentration (IC50) came to 11 µM in data set [15], 3.1 µM in [8], 23 µM in data set [10] and 23 µM in [18]. Further, the Selectivity ratio in data set [9] is listed as 0.9.

As to `NCCCCN` [PUTRESCINE], the concentration for half-maximal inhibition (IC50) in data set [10] was over 500 µM; in data set [18], over 100 µM.

For `NCCCCNCCCN` [SPERMIDINE], the half-maximal inhibitory concentration (IC50) in data set [10] is over 500 µM; in data set [18] it was over 100 µM.

Take `CN(c1ccccc1)C1c2ccccc2N=C(NCCCCN)C1(C)C` (centres undefined): the IC50 in [15] is over 100 µM; in data set [8], 33 µM; in [10], 51 µM; in data set [18], 13 µM. Besides, the Drug uptake was 13 nmol/mg in data set [2] and 12 nmol/mg in [3]. Also, the Ratio in data set [4] turned out to be 1.1.

With `CN(c1ccccc1)C1c2ccccc2N=C(NCCCNCCCCNCCCN)C1(C)C` (centres undefined), the Drug uptake stood at 2.6 nmol/mg in data set [1]; 3.3 nmol/mg in [19]; 3.2 nmol/mg in [20]; 0.41 nmol/mg in [16]; 0.02 nmol/mg in data set [17]; 9.5 nmol/mg in data set [5]. For the same compound, the Drug uptake in data set [6] was 1.8 nmol/mg; in [7] it was 7.6 nmol/mg; in data set [13], 16 nmol/mg; in data set [14], 0.6 nmol/mg. Moreover, the Selectivity ratio in data set [21] came to 1. Also, the half-maximal inhibitory concentration (IC50) in data set [8] is 2.3 µM; in data set [10], 8 µM.

Take `CC1C[C@]2(C)C(NCCCCN)=Nc3ccccc3[C@@H]2N(C)c2ccccc21` (some centres undefined): the half-inhibitory concentration (IC50) turned out to be 45 µM in data set [15], 54 µM in [8], 116 µM in [10] and 24 µM in data set [18]. Besides, the Drug uptake in data set [22] was found to be 6.3 nmol/mg; in data set [23] it was 9 nmol/mg; in data set [24] it was 13 nmol/mg; in [25], 8.2 nmol/mg; in data set [11], 3.6 nmol/mg; in [12] it was 3.3 nmol/mg. Moreover, the Drug uptake in data set [26] worked out at 0.85 nmol/mg; in [27], 0.7 nmol/mg; in [28] it was 11 nmol/mg; in data set [29], 0.87 nmol/mg. Also, the Selectivity ratio in data set [9] is listed as 1.1.
